Measured values pooled from the literature.
Protocols differ between the studies behind these lines.
Target: Serine/threonine-protein kinase TAO2 (TAOK2, Homo sapiens, UniProt Q9UL54)
Sequence (Q9UL54 1-1235, as in one of the studies): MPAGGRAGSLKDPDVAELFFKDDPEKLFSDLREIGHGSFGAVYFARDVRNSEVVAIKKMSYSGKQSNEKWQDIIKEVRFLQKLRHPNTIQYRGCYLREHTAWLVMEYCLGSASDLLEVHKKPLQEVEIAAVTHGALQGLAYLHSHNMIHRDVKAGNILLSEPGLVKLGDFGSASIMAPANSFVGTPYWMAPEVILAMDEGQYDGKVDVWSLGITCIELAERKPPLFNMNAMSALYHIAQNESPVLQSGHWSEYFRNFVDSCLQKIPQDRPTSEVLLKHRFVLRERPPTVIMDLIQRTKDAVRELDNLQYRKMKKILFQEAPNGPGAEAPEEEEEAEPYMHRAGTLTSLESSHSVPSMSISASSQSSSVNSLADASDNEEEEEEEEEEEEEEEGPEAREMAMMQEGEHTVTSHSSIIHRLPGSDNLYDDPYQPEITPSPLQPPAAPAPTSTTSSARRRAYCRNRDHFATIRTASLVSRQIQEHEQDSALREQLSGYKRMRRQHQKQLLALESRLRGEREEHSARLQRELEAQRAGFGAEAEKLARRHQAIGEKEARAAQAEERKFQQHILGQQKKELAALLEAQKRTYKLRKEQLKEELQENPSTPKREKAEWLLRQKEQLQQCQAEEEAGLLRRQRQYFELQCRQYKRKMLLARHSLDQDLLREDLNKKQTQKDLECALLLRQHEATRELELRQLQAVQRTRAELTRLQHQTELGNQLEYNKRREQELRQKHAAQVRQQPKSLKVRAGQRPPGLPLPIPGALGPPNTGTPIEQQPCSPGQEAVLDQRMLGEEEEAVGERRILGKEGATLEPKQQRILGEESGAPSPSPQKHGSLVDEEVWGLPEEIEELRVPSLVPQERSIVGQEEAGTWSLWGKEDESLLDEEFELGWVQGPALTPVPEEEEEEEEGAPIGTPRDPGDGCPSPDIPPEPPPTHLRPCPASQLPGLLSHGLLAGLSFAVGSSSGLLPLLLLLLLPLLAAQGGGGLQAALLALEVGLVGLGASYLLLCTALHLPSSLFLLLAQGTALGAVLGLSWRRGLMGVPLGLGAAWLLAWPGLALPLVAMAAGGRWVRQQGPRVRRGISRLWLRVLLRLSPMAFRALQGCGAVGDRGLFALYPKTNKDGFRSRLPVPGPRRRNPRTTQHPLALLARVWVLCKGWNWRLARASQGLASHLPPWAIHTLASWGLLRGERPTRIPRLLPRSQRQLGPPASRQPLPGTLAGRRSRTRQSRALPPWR

SMILES | test | conditions | measurement | value
CCCOc1ccc(OC)c(F)c1C(=O)c1ccc(C(=O)N[C@@H]2CNC[C@H]2NC(=O)c2ccc3[nH]ncc3c2)cc1 | enzyme activity, inhibitor | 10 µM | remaining activity | 95%
C[C@@H](c1cccc(C#N)c1)n1cc(Cl)cc(C(N)=O)c1=N | cell-free assay, competition with immobilised ligand | 1 µM | remaining binding | 84%
CNC(=O)c1cc(Oc2ccc(NC(=O)Nc3ccc(Cl)c(C(F)(F)F)c3)cc2)ccn1 | enzyme activity, inhibitor | 10 µM | inhibition | 102%
Cc1cnc(NC2CCOCC2)nc1-n1cnc(C(=O)NC(CN)c2cc(F)cc(Cl)c2)c1 (stereo not drawn) | enzyme activity, inhibitor, radiometric | 1 µM | remaining activity | 88%
CCCS(=O)(=O)Nc1ccc(F)c(C(=O)c2c[nH]c3ncc(-c4ccc(Cl)cc4)cc23)c1F | enzyme activity, inhibitor | 1 µM | inhibition | < 10%
COc1cc(-c2cc(-c3ccc(N4CCNCC4)cc3)cnc2C)cc(OC)c1OC | enzyme activity, inhibitor | 0.1 µM | inhibition | 2%
CC(C)(C)c1nc2c(s1)c1nc(N)ncc1c1ccc(NS(=O)(=O)c3c(F)cccc3F)c(F)c12 | enzyme activity, inhibitor, radiometric | 1 µM | remaining activity | 84%
CSc1nc(C)c(-c2ccnc(Nc3ccc(N4CCOCC4)cc3)c2)[nH]1 | enzyme activity, inhibitor | 10 µM | inhibition | 2.1%
Cc1ccc(Nc2nccc(N(C)c3ccc4c(C)n(C)nc4c3)n2)cc1S(N)(=O)=O | enzyme activity, inhibitor | 0.3 µM | inhibition | 43%
COc1cccc(CNC(=O)c2nc3scc(COCc4ccc(C(=O)O)cc4)c3c(=O)[nH]2)c1 | cell-free assay, competition with immobilised ligand | 1 µM | remaining binding | 59.8%
CN1CC(Oc2cnc(C#N)cc2-c2ccn3nc(NC(=O)C4CC4)cc3c2)C1 | enzyme activity, inhibitor | 1 µM | inhibition | 0%
O=[N+]([O-])c1cccc2[nH]c(CNc3nc(N4CCOCC4)nc4c3ncn4-c3ccsc3)nc12 | binding, competition with immobilised ligand | 10 µM | binding vs control | 84%
CC(=O)N1CCC(c2ccc(C(=O)NC3=NCCN3)cc2C(F)(F)F)CC1 | cell-free assay, competition with immobilised ligand | 1 µM | remaining binding | 100%
COc1cccc2c(NCc3ccccc3)nc(-n3c(N)nc4ccccc43)nc12 | target engagement in cells, inhibitor, chemoproteomics | 20 mM | inhibition | -6.8%
O=C(N1CCS(=O)(=O)CC1)N1C[C@H](c2ccc(OC(F)(F)F)cc2)C[C@H](c2nc(C3CC3)no2)C1 | cell-free assay, competition with immobilised ligand | 1 µM | remaining binding | 100%
COc1cc(Cl)c(C(=O)N[C@@H](CN[C@H]2CC[C@@H](N)CC2)Cc2ccc(C#N)cc2)cc1-c1ccc(CN[C@H](C)c2ccc(C)cc2)o1 | enzyme activity, inhibitor | 1 µM | remaining activity | 96%
CN(C)c1ncnc(-c2ccc3nc(Nc4cc(CN5CCN(C(=O)CC(F)(F)F)CC5)ccn4)[nH]c3c2)c1Cl | cell-free assay, competition with immobilised ligand | 1 µM | remaining binding | 80%
CCN(CC)CCNC(=O)c1c(C)[nH]c(/C=C2\C(=O)Nc3ccc(F)cc32)c1C | enzyme activity, inhibitor | 0.3 µM | inhibition | -3%
